Test results: ChEMBL document CHEMBL3808283, “Biological Characterization and in Vivo Assessment of the Activity of a New Synthetic Macrocyclic Antifungal Compound” (J Med Chem, 2016)
≈ marks a conversion by molar mass, not a printed value. Calls of active or inactive are those of the source. No cut-off for these calls is given here.

Key:
Candida albicans [1] = test: Upregulation of CDR1 gene expression in Candida albicans SC5314 at 3 uM after 15 mins by microarray method relative to control; format: functional
Procedure, shortened: (§1)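 Log-phase C. albicans SC5314 in liquid YEPD exposed to 3 µM final for 15 or 45 min; untreated controls taken at the same time points. Three biological replicates. RNA extracted by glass-bead/phenol-chloroform method and integrity checked. One-color Cy3-labeled cRNA (600 ng) hybridized 17 h at 65 °C to 8 × 15K arrays. Expression expressed as fold change versus control.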

Candida parapsilosis [2] = test: Ratio of MIC at 24 hrs to MIC at 48 hrs for Candida parapsilosis 81E; format: functional
Procedure, shortened: (§2)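 MICs by EUCAST broth microdilution, with the update for non-fermenting yeasts, incubated at 37 °C. Read at 24, 48 and 72 h as the lowest concentration preventing visible growth.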

Candida albicans [3] = test: Upregulation of LCB4 gene expression in Candida albicans SC5314 at 3 uM after 45 mins by microarray method relative to control; format: functional; procedure, shortened: as §1
Candida albicans [4] = test: Upregulation of TAC1 gene expression in Candida albicans SC5314 at 3 uM after 45 mins by microarray method relative to control; format: functional; procedure, shortened: as §1
Candida albicans [5] = test: Upregulation of RTA2 gene expression in Candida albicans SC5314 at 3 uM after 15 mins by microarray method relative to control; format: functional; procedure, shortened: as §1
Candida albicans [6] = test: Upregulation of orf19.6873.1 gene expression in Candida albicans SC5314 at 3 uM after 45 mins by microarray method relative to control; format: functional
Procedure, shortened: (§3)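 Log-phase cultures in liquid YEPD were exposed to 3 µM compound (final) for 15 or 45 min, with untreated controls sampled at the same times, in three biological replicates. Total RNA was extracted by glass-bead/phenol-chloroform disruption and integrity-checked. One-color Cy3-labelled cRNA (600 ng) was hybridized for 17 h at 65 °C to 8 × 15K arrays, and fold change was taken versus control.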

Candida albicans [7] = test: Upregulation of orf19.4907 gene expression in Candida albicans SC5314 at 3 uM after 45 mins by microarray method relative to control; format: functional; procedure, shortened: as §3
Pichia kudriavzevii [8] = test: Ratio of MIC at 24 hrs to MIC at 48 hrs for Candida krusei 193T; format: functional; procedure, shortened: as §2
Candida albicans [9] = test: Upregulation of orf19.3089 gene expression in Candida albicans SC5314 at 3 uM after 15 mins by microarray method relative to control; format: functional; procedure, shortened: as §3
Cryptococcus neoformans [10] = test: Antifungal activity against Cryptococcus neoformans measured at 24 hrs by broth dilution assay; format: functional, organism-based
Procedure, shortened: (§4)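 EUCAST broth microdilution, including the update for non-fermenting yeasts (Cryptococcus, Geotrichum), on clinical and reference yeast isolates. Incubated at 37 °C and read at 24, 48 and 72 h. MIC taken as the lowest concentration with no visible growth. For Cryptococcus and Geotrichum, MICs were read only once growth was visible in the control row.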

Magnusiomyces capitatus [11] = test: Antifungal activity against Geotrichum capitatum measured at 24 hrs by broth dilution assay; format: functional; procedure, shortened: as §4
Pichia kudriavzevii [12] = test: Antifungal activity against Candida krusei ATCC 14243 measured at 24 hrs by broth dilution assay; format: functional; settings: ATCC 14243, 24 h; procedure, shortened: as §4
Candida albicans [13] = test: Antifungal activity against Candida albicans isolate DSY448 harboring CDR1 deletion mutant at 10 uM by serial dilution assay; format: functional, organism-based
Procedure, shortened: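 Spot dilution assay: C. albicans cells 10-fold serially diluted from 2 × 10^7 cells/mL, with 5 µL of each dilution spotted onto YEPD agar plates containing the drug.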

Candida albicans [14] = test: Antifungal activity against Candida albicans 15T measured at 72 hrs by broth dilution assay; format: functional; procedure, shortened: as §4
Candida albicans [15] = test: Upregulation of CRZ2 gene expression in Candida albicans SC5314 at 3 uM after 45 mins by microarray method relative to control; format: functional; procedure, shortened: as §1
Candida albicans [16] = test: Antifungal activity against fluconazole-susceptible Candida albicans ATCC 90028 in immunocompetent Balb/c mouse candidiasis model assessed as reduction in CFU count in spleen at 20 to 40 mg/kg/day, ip regime measured on day 7 post infection; format: functional, organism-based
Procedure, shortened: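 Immunocompetent BALB/c mice, 10 per strain group, injected in the lateral tail vein with 7 × 10^4 CFU of C. albicans in 200 µL sterile saline. Compound given ip daily, 100 µL of 0.1 mg/mL in DMSO/PEG 400 2:1; fluconazole control ip at 8 mg/kg/day. On day 7, spleen and kidneys were excised, weighed and homogenized in saline, then plated on YPD agar for 2 days at 30 °C. Read-out CFU/g; Wilcoxon rank-sum test, P<0.05.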

Candida albicans [17] = test: Antifungal activity against Candida albicans 4T measured at 48 hrs by broth dilution assay; format: functional; procedure, shortened: as §4
Nakaseomyces glabratus = test: Antifungal activity against Candida glabrata 70 measured at 24 hrs by broth dilution assay; format: functional; settings: Nakaseomyces glabratus, 70, 24 h; procedure, shortened: as §4
Candida albicans [18] = test: Upregulation of orf19.2726 gene expression in Candida albicans SC5314 at 3 uM after 45 mins by microarray method relative to control; format: functional; procedure, shortened: as §3
Candida albicans [19] = test: Upregulation of orf19.1887 gene expression in Candida albicans SC5314 at 3 uM after 15 mins by microarray method relative to control; format: functional; procedure, shortened: as §3
[20] = Chemical stability in RPMI-1640 buffer at 2 mM up to 72 hrs at 30 degC by LC-UV-MS analysis; settings: 2000 µM
Candida albicans [21] = test: Antifungal activity against Candida albicans 4T measured at 72 hrs by broth dilution assay; format: functional; procedure, shortened: as §4
Cryptococcus neoformans [22] = test: Fungicidal activity against Cryptococcus neoformans at 40 uM measured at 72 hrs by time kill assay; format: functional, organism-based
Candida parapsilosis [23] = test: Antifungal activity against Candida parapsilosis 81E measured at 72 hrs by broth dilution assay; format: functional; settings: Lodderomyces parapsilosis; procedure, shortened: as §4
Magnusiomyces capitatus [24] = test: Antifungal activity against Geotrichum capitatum measured at 72 hrs by broth dilution assay; format: functional; procedure, shortened: as §4
Candida albicans [25] = test: Antifungal activity against Candida albicans ATCC 60193 up to 96 hrs by broth dilution assay; format: functional
Pichia kudriavzevii [26] = test: Antifungal activity against Candida krusei 193T measured at 24 hrs by broth dilution assay; format: functional; procedure, shortened: as §4
Pichia kudriavzevii [27] = test: Antifungal activity against Candida krusei ATCC 14243 measured at 48 hrs by broth dilution assay; format: functional; settings: ATCC 14243, 48 h; procedure, shortened: as §4
Candida albicans [28] = test: Antifungal activity against Candida albicans 53T measured at 24 hrs by broth dilution assay; format: functional; procedure, shortened: as §4
Candida albicans [29] = test: Antifungal activity against Candida albicans ATCC 60193 measured at 24 hrs by broth dilution assay; format: functional; settings: ATCC 60193, 24 h; procedure, shortened: as §4
Candida albicans [30] = test: Upregulation of orf19.4907 gene expression in Candida albicans SC5314 at 3 uM after 15 mins by microarray method relative to control; format: functional; procedure, shortened: as §3
Candida albicans [31] = test: Upregulation of ERG2 gene expression in Candida albicans SC5314 at 3 uM after 45 mins by microarray method relative to control; format: functional; procedure, shortened: as §1
Candida parapsilosis [32] = test: Antifungal activity against Candida parapsilosis 81E measured at 24 hrs by broth dilution assay; format: functional; settings: Lodderomyces parapsilosis; procedure, shortened: as §4
Candida albicans [33] = test: Upregulation of orf19.4531 gene expression in Candida albicans SC5314 at 3 uM after 15 mins by microarray method relative to control; format: functional; procedure, shortened: as §3
Pichia kudriavzevii [34] = test: Antifungal activity against Candida krusei 193T measured at 48 hrs by broth dilution assay; format: functional; procedure, shortened: as §4
Candida albicans [35] = test: Upregulation of PDR16 gene expression in Candida albicans SC5314 at 3 uM after 15 mins by microarray method relative to control; format: functional; procedure, shortened: as §1

SMILES: C/C=C/CNC(=N)NCCCCCCCCN1CCCCCCCCNC(=N)NC1=O
- fold change (FC) (Candida albicans [1]): 3.07
- Ratio (Candida parapsilosis [2]): 2
- fold change (FC) (Candida albicans [3]): 3.69
- fold change (FC) (Candida albicans [4]): 3.38
- fold change (FC) (Candida albicans [5]): 3.07
- fold change (FC) (Candida albicans [6]): 1.9
- fold change (FC) (Candida albicans [7]): 5.3
- Ratio (Pichia kudriavzevii [8]): 8
- fold change (FC) (Candida albicans [9]): 2.39
- Activity (Cryptococcus neoformans [10]): Active
- Activity (Magnusiomyces capitatus [11]): Active
- MIC (Pichia kudriavzevii [12]): 10 µM (≈ 4.36 µg/mL)
- Activity (Candida albicans [13]): inactive
- MIC (Candida albicans [14]): 5 µM (≈ 2.18 µg/mL)
- fold change (FC) (Candida albicans [15]): 2.66
- Activity (Candida albicans [16]): Active
- MIC (Candida albicans [17]): 5 µM (≈ 2.18 µg/mL)
- MIC (Nakaseomyces glabratus): > 80 µM
- fold change (FC) (Candida albicans [18]): 6.56
- fold change (FC) (Candida albicans [19]): 2.19
- Stability [20]: Stable
- MIC (Candida albicans [21]): 5 µM (≈ 2.18 µg/mL)
- Activity (Cryptococcus neoformans [22]): Active
- MIC (Candida parapsilosis [23]): 40 µM (≈ 17.4 µg/mL)
- MIC (Magnusiomyces capitatus [24]): 10 µM (≈ 4.36 µg/mL)
- Activity (Candida albicans [25]): Active
- MIC (Pichia kudriavzevii [26]): 10 µM (≈ 4.36 µg/mL)
- MIC (Pichia kudriavzevii [27]): 80 µM (≈ 34.9 µg/mL)
- MIC (Candida albicans [28]): 5 µM (≈ 2.18 µg/mL)
- MIC (Candida albicans [29]): 5 µM (≈ 2.18 µg/mL)
- fold change (FC) (Candida albicans [30]): 3.9
- fold change (FC) (Candida albicans [31]): 2.83
- MIC (Candida parapsilosis [32]): 20 µM (≈ 8.71 µg/mL)
- fold change (FC) (Candida albicans [33]): 17.22
- MIC (Pichia kudriavzevii [34]): 80 µM (≈ 34.9 µg/mL)
- fold change (FC) (Candida albicans [35]): 4.43
